Measurements published in ChEMBL document CHEMBL1154367, “Novel 4-N-substituted aryl but-3-ene-1,2-dione derivatives of piperazinyloxazolidinones as antibacterial agents” (2009).
In brackets after ≈: the same amount, converted by molar mass. Activity calls are given as the source filed them. No cut-off for these calls is given here.

Experiments:
Staphylococcus aureus [1] = experiment: Antibacterial activity against methicillin-resistant Staphylococcus aureus ATCC 70069 after 24 hrs by agar dilution method; type: functional; details: ATCC 70069, 24 h
Bacillus cereus = experiment: Antibacterial activity against Bacillus cereus MTCC 430 after 24 hrs by agar dilution method; type: functional; details: MTCC 430, 24 h
Outline: (§1)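 MIC by agar dilution with doubling dilutions in cation-adjusted Mueller Hinton agar, 50–0.019 range, incubated in air at 35 °C for 24 h. Strains pre-grown on nutrient agar at 37 °C for 24 h, then suspended in normal saline with 0.05% Tween 20 at about 1.0–2.0 × 10⁷ cells/mL, matched to 0.5 McFarland.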

Staphylococcus aureus [2] = experiment: Antibacterial activity against floxacin and methicillin-resistant Staphylococcus aureus ATCC 25923 after 24 hrs by agar dilution method; type: functional; details: ATCC 25923, 24 h
Staphylococcus aureus [3] = experiment: Antibacterial activity against methicillin and vancomycin-resistant Staphylococcus aureus ATCC 29213 after 24 hrs by agar dilution method; type: functional; details: ATCC 29213, 24 h
Enterococcus faecalis = experiment: Antibacterial activity against Enterococcus faecalis MTCC 439 after 24 hrs by agar dilution method; type: functional; details: MTCC 439, 24 h; outline: as §1
Streptococcus pyogenes = experiment: Antibacterial activity against Streptococcus pyogenes after 24 hrs by agar dilution method; type: functional; outline: as §1
Escherichia coli = experiment: Antibacterial activity against Escherichia coli after 24 hrs by agar dilution method; type: functional, organism-based; outline: as §1
Klebsiella pneumoniae = experiment: Antibacterial activity against Klebsiella pneumoniae after 24 hrs by agar dilution method; type: functional, organism-based; outline: as §1
Pseudomonas aeruginosa = experiment: Antibacterial activity against Pseudomonas aeruginosa after 24 hrs by agar dilution method; type: functional, organism-based; outline: as §1

Structure (SMILES) | MIC (Staphylococcus aureus [1]) [µg/mL] | MIC (Bacillus cereus) [µg/mL] | MIC (Staphylococcus aureus [2]) [µg/mL] | MIC (Staphylococcus aureus [3]) [µg/mL] | MIC (Enterococcus faecalis) [µg/mL] | MIC (Streptococcus pyogenes) [µg/mL] | Activity (Escherichia coli) | Activity (Klebsiella pneumoniae) | Activity (Pseudomonas aeruginosa)
CC(=O)NC[C@H]1CN(c2ccc(N3CCN(C(=O)C(=O)/C=C/c4ccc(F)cc4)CC3)c(F)c2)C(=O)O1 | 0.78 (≈ 1.52 µM) | 0.39 (≈ 0.761 µM) | 0.78 (≈ 1.52 µM) | 1.56 (≈ 3.04 µM) | 0.78 (≈ 1.52 µM) | 0.39 (≈ 0.761 µM) | inactive | inactive | inactive
CC(=O)NC[C@H]1CN(c2ccc(N3CCN(C(=O)C(=O)/C=C/c4ccco4)CC3)c(F)c2)C(=O)O1 | 1.56 (≈ 3.22 µM) | 0.78 (≈ 1.61 µM) | 0.39 (≈ 0.805 µM) | 3.12 (≈ 6.44 µM) | 0.78 (≈ 1.61 µM) | 0.78 (≈ 1.61 µM) | inactive | inactive | inactive
CC(=O)NC[C@H]1CN(c2ccc(N3CCN(C(=O)C(=O)/C=C/c4cccs4)CC3)c(F)c2)C(=O)O1 | 0.78 (≈ 1.56 µM) | 0.39 (≈ 0.779 µM) | 0.39 (≈ 0.779 µM) | 1.56 (≈ 3.12 µM) | 0.78 (≈ 1.56 µM) | 0.39 (≈ 0.779 µM) | inactive | inactive | inactive
CC(=O)NC[C@H]1CN(c2ccc(N3CCN(C(=O)C(=O)/C=C/c4ccc(Cl)cc4)CC3)c(F)c2)C(=O)O1 | 0.78 (≈ 1.47 µM) | 0.39 (≈ 0.737 µM) | 0.78 (≈ 1.47 µM) | 0.78 (≈ 1.47 µM) | 0.78 (≈ 1.47 µM) | 0.39 (≈ 0.737 µM) | inactive | inactive | inactive
CN[C@H](CC(C)C)C(=O)N[C@H]1C(=O)N[C@@H](CC(N)=O)C(=O)N[C@H]2C(=O)N[C@H]3C(=O)N[C@H](C(=O)N[C@H](C(=O)O)c4cc(O)cc(O)c4-c4cc3ccc4O)[C@H](O)c3ccc(c(Cl)c3)Oc3cc2cc(c3O[C@@H]2O[C@H](CO)[C@@H](O)[C@H](O)[C@H]2O[C@H]2C[C@](C)(N)[C@H](O)[C@H](C)O2)Oc2ccc(cc2Cl)[C@H]1O [VANCOMYCIN] | 6.25 (≈ 4.31 µM) | 0.19 (≈ 0.131 µM) | 0.39 (≈ 0.269 µM) | 1.56 (≈ 1.08 µM) | 0.78 (≈ 0.538 µM) | 0.39 (≈ 0.269 µM) |  |  | 
CC(=O)NC[C@H]1CN(c2ccc(N3CCN(C(=O)C(=O)/C=C/c4ccc(Cl)c(Cl)c4Cl)CC3)c(F)c2)C(=O)O1 | > 50 | > 50 | > 50 | > 50 | > 50 | > 50 | inactive | inactive | inactive
CC(=O)NC[C@H]1CN(c2ccc(N3CCOCC3)c(F)c2)C(=O)O1 [LINEZOLID] | 1.56 (≈ 4.62 µM) | 0.78 (≈ 2.31 µM) | 1.56 (≈ 4.62 µM) | 3.12 (≈ 9.25 µM) | 3.12 (≈ 9.25 µM) | 1.56 (≈ 4.62 µM) |  |  | 
CC(=O)NC[C@H]1CN(c2ccc(N3CCN(C(=O)C(=O)/C=C/c4ccc(C)cc4)CC3)c(F)c2)C(=O)O1 | 0.19 (≈ 0.374 µM) | 0.19 (≈ 0.374 µM) | 0.19 (≈ 0.374 µM) | 0.39 (≈ 0.767 µM) | 0.04 (≈ 0.0787 µM) | 0.09 (≈ 0.177 µM) | inactive | inactive | inactive
CC(=O)NC[C@H]1CN(c2ccc(N3CCN(C(=O)C(=O)/C=C/c4ccccc4)CC3)c(F)c2)C(=O)O1 | 0.39 (≈ 0.789 µM) | 0.39 (≈ 0.789 µM) | 0.78 (≈ 1.58 µM) | 0.78 (≈ 1.58 µM) | 0.78 (≈ 1.58 µM) | 0.39 (≈ 0.789 µM) | inactive | inactive | inactive
CC(=O)NC[C@H]1CN(c2ccc(N3CCN(C(=O)C(=O)/C=C/c4ccc(C(F)(F)F)cc4)CC3)c(F)c2)C(=O)O1 | 0.78 (≈ 1.39 µM) | 1.56 (≈ 2.77 µM) | 0.78 (≈ 1.39 µM) | 1.56 (≈ 2.77 µM) | 0.19 (≈ 0.338 µM) | 0.19 (≈ 0.338 µM) | inactive | inactive | inactive
CC(=O)NC[C@H]1CN(c2ccc(N3CCN(C(=O)C(=O)/C=C/c4ccc(F)c(F)c4)CC3)c(F)c2)C(=O)O1 | 1.56 (≈ 2.94 µM) | 0.39 (≈ 0.735 µM) | 0.78 (≈ 1.47 µM) | 3.12 (≈ 5.88 µM) | 0.78 (≈ 1.47 µM) | 0.78 (≈ 1.47 µM) | inactive | inactive | inactive
CC(=O)NC[C@H]1CN(c2ccc(N3CCN(C(=O)C(=O)/C=C/c4ccsc4)CC3)c(F)c2)C(=O)O1 | 0.78 (≈ 1.56 µM) | 0.78 (≈ 1.56 µM) | 0.78 (≈ 1.56 µM) | 1.56 (≈ 3.12 µM) | 0.78 (≈ 1.56 µM) | 0.39 (≈ 0.779 µM) | inactive | inactive | inactive
